Source: ChEMBL document CHEMBL1764962, “Selective biocatalytic aminolysis of (±)-epichlorohydrin: synthesis and ICAM-1 inhibitory activity of (S)-(+)-3-arylamino-1-chloropropan-2-ols” (Bioorg Med Chem, 2011)
≈ marks a conversion by molar mass, not a printed value.

How the values were obtained:
[1] = Toxicity in human HUVEC assessed as maximum tolerable dose by trypan blue exclusion assay; format: cell-based; settings: HUVEC cells, read-out: MTD
Procedure, shortened: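 Primary human umbilical vein endothelial cells were isolated by mild trypsinization. They were grown in M199 with 15% heat-inactivated FCS, 2 mM L-glutamine, penicillin/streptomycin, amphotericin B, endothelial cell growth factor and heparin. Cells were subcultured at confluence with trypsin–EDTA and used at passages three to four. Viability was scored by trypan blue exclusion.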

HUVEC [2] = assay: Antiinflammatory activity in human HUVEC assessed as inhibition of TNF-alpha-induced ICAM-1 expression by modified ELISA; format: functional, cell-based
Procedure, shortened: (§1)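 Primary human umbilical cord endothelial cells were isolated by mild trypsinization and grown in M199 with 15% heat-inactivated FCS, L-glutamine, antibiotics, endothelial cell growth factor and heparin, then used at passages 3–4. Cells were preincubated with compound, then given TNF-α (10 ng/ml) for 16 h and fixed with glutaraldehyde. Surface ICAM-1 was measured by cell-ELISA using anti-ICAM-1 mAb overnight at 4 °C, HRP anti-mouse secondary and OPD substrate (pH 4.5), reading A490.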

HUVEC [3] = assay: Antiinflammatory activity in human HUVEC assessed as inhibition of TNF-alpha-induced ICAM-1 expression at maximum tolerable dose of 30 ug/ml by modified ELISA; format: functional; procedure, shortened: as §1
HUVEC [4] = assay: Antiinflammatory activity in human HUVEC assessed as inhibition of TNF-alpha-induced ICAM-1 expression at maximum tolerable dose of 40 ug/ml by modified ELISA; format: functional; procedure, shortened: as §1
[5] = Homo sapiens, HUVEC, read-out: IC50

| SMILES | MNTC [1] [µg/mL] | IC50 (HUVEC [2]; [5]) [µg/mL] | inhibition at 30 µg/mL (HUVEC [3]) [%] | IC50 (HUVEC [2]; huvec) | inhibition at 40 µg/mL (HUVEC [4]) [%] |
| --- | --- | --- | --- | --- | --- |
| O[C@H](CCl)CNc1ccccc1 | 30 | 39.8 (≈ 214 µM) | 38 |  |  |
| O[C@H](CCl)CNc1cccc(Cl)c1 | 30 |  | 24 | Not Active |  |
| O[C@H](CCl)CNc1ccc(Cl)cc1 | 30 | 28.8 (≈ 131 µM) | 60 |  |  |
| Cc1ccc(NC[C@H](O)CCl)cc1 | 40 | 28.8 (≈ 144 µM) |  |  | 81 |
| O[C@H](CCl)CNc1ccccc1Cl | 40 | 33.1 (≈ 150 µM) |  |  | 86 |
| COc1ccc(OC)c(NC[C@H](O)CCl)c1 | 30 |  | 40 | Not Active |  |
| O[C@H](CCl)CNc1ccc(Br)cc1 | 40 | 31.6 (≈ 119 µM) |  |  | 76 |
